High-throughput results: PubChem, Johns Hopkins Ion Channel Center
RGS4 pot – potentiators or activators of RGS4. hit rate 0.92% among 310,000. B-score at 10 µM. HEK293 M3R/inducible RGS4, carbachol calcium flux Fluo4; stronger effect = lower value;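 active = B-score of the integrated calcium signal more than 4 SD below the library mean, with starting fluorescence not abnormally high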;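 note: negative B-score means reduced calcium response which marks RGS4 activation or potentiation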
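System: HEK293 FlpIn-TREx cells, stable M3R, doxycycline-inducible RGS4. Timing: overnight RGS4 induction, 30 min dye load 37 °C, 20 min compound RT. Also added: carbachol, ECmax concentration. Measured by: Fluo4 fluorescence kinetic imaging of calcium. Evaluation: integrated calcium ratio converted to B score.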
RGS4 inh – human RGS4 inhibition. P49798. HEK293 M3R/RGS4 inducible, Fluo-4 calcium flux; stronger effect = higher value; triggered by carbachol at its EC20. B-score at 10 µM. hit rate 0.45% among 310,000;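 active = B-score, a plate-corrected calcium signal, over three deviations above library mean, with baseline fluorescence within five deviations of library mean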;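 note: RGS4 expression induced by doxycycline in cells with stable M3 receptor; B-score is computed from the integrated fluorescence ratio over baseline after carbachol; higher B-score means a larger calcium signal and so more RGS4 inhibition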
Target sequence (P49798 whole entry, looked up): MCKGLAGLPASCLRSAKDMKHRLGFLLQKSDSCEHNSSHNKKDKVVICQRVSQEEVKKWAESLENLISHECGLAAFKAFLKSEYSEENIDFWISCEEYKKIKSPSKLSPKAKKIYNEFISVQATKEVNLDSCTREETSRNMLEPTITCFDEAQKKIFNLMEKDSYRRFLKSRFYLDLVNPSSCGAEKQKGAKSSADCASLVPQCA
MrgX1 antagonist – blocks BAM8-22 activation of human MrgX1 receptor; AID 588676; B-score at 10 µM; hit rate 1.3% among 310,000; MRGX1-HEK293 calcium flux, Fluo-4, BAM8-22 antagonism; stronger effect = lower value; Q96LB2;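 active = calcium-response B-score plate-corrected more than 3 library SD below zero, starting fluorescence within 5 deviations, no agonist response on first addition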;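 note: peak minus trough fluorescence over baseline after final BAM8-22 challenge near maximal dose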
Target sequence (Q96LB2 whole entry, looked up): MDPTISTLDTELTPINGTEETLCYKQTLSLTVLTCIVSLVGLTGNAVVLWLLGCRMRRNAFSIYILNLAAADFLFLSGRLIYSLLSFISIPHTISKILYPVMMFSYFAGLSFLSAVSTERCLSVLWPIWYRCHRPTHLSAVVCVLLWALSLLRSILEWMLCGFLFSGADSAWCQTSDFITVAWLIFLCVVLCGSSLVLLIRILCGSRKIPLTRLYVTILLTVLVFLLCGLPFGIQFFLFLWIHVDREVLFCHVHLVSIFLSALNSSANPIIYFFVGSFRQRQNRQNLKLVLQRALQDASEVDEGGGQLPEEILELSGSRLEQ
MrgX1 agonist – human MrgX1 receptor agonism, primary screen; MrgX1-HEK293 cells, Fluo-4 calcium fluorescence, agonist mode; stronger effect = higher value; B-score at 10 µM; hit rate 0.44% among 310,000;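 active = calcium response B-score plate-corrected fluorescence ratio at least 3 library SD, with starting fluorescence B-score inside 5 SD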
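Material: MrgX1-expressing HEK293 cells / Dosing: compound as first of three additions / Incubation: overnight seeding, then 1 h dark dye loading / Signal: Fluo-4 NW calcium fluorescence / Evaluation: B-scored fluorescence response ratio / Benchmarks: positive and negative control wells on each plate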
MrgX1 allo act – allosterically activates human MrgX1 receptor signaling; B-score at 10 µM; hit rate 0.63% among 310,000; MrgX1-HEK293, Fluo-4 calcium flux, FDSS; stronger effect = higher value; AID 588675; Q96LB2;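 active = plate-corrected calcium response at least 3 library SD above typical, normal starting fluorescence, not activating the receptor alone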;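 note: compound read alongside a low EC10 to EC30 dose of BAM8-22 agonist; peak minus trough fluorescence over baseline measured at the second addition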
Active calls of the source: *; i = inactive; x = not tested or not shown. Shown are actives, neighbours in structure and some others; about 3.5% of the full set was active somewhere.

SMILES | RGS4 pot | RGS4 inh | MrgX1 antagonist | MrgX1 agonist | MrgX1 allo act
COC1=C(Nc2ccccc2)C(=O)c2ccccc2C1=O | i | i | i | i | 10.1*
COc1cc(/C=N/NC(=O)c2ccccn2)ccc1OC(=O)c1ccccc1Br | -8.12* | i | i | i | i
Cc1ccc(Oc2ncccc2/C=N/OCc2ccc(Cl)cc2Cl)cc1 | i | i | i | i | 7.31*
COc1ccc(C)cc1S(=O)(=O)NCC(c1ccc2c(c1)OCO2)N1CCN(C)CC1 (stereo unspecified) | i | i | i | i | i
O=C(OCc1ccc([N+](=O)[O-])cc1)c1cc(=O)c2ccccc2o1 | i | i | i | i | i
Cc1nc2ccc(NC(=O)c3cncc(Br)c3)cc2s1 | i | i | i | i | i
Cn1c(SCC(=O)c2c(N)n(C)c(=O)n(C)c2=O)nnc1-c1ccccc1 | i | i | i | i | i
O/C(=C\c1nc2ccccc2nc1/C=C(\O)c1ccccc1)c1ccccc1 | i | i | i | i | 14*
O=Cc1ccc(Oc2ccc(F)cc2)nc1 | i | i | -4.52* | i | i
Nc1ccc(Oc2cccc(Oc3ccc(N)cc3)c2)cc1 | i | i | i | i | i
CC(C)n1c(=S)[nH]c2c1c(=O)[nH]c(=O)n2C | i | i | i | i | i
COCCOC(=O)/C(=C\c1cc(C(C)(C)C)c(O)c(C(C)(C)C)c1)C(C)=O | i | i | i | i | 6.62*
Cc1ccc(F)c(Oc2cc(NN3CCCCC3)c([N+](=O)[O-])cc2[N+](=O)[O-])c1 | -7.42* | i | i | i | i
O=C1/C(=C/c2ccc(F)cc2)SC(=S)N1Nc1ncc(C(F)(F)F)cc1Cl | -10.1* | i | i | i | i
COc1ccc(S(=O)(=O)n2cnc3cc(C)c(C)cc32)cc1 | i | i | i | i | i
Cc1ccc(S(=O)(=O)NNC(=O)c2ccc3ccccc3n2)cc1 | i | i | i | i | i
Cc1nn(-c2ccccc2)c(C)c1-c1cc(C(=O)N/N=C/c2ccc(O)cc2)[nH]n1 | -7.12* | i | i | i | i
CCCN1C(=O)/C(=C/c2c(NCCCOC(C)C)nc3c(C)cccn3c2=O)SC1=S | i | i | -10.4* | i | i
COc1cc(/C=N/N=C(N)N)ccc1OCc1ccccc1Cl | i | i | i | i | 6.5*
CC(C)(C)NC(=O)C(c1ccncc1)N(Cc1ccc(F)cc1)C(=O)c1ccc(-c2ccccc2)[nH]1 (stereo unspecified) | i | i | i | i | i
O=C(NCc1ccccc1)c1ccc(NC(=O)C2CCCO2)cc1 (stereo unspecified) | i | i | i | i | i
CCN(/N=C/C=C/c1ccccc1)c1cc(=O)n(C)c(=O)[nH]1 | i | i | -5.61* | i | i
Cc1c(N=C/C=C/c2ccccc2)c(=O)n(-c2ccccc2)n1C | -8.71* | i | i | i | i
Oc1ccc2ccccc2c1CN1CCN(c2ccccc2F)CC1 | i | i | x | x | x
CCOC(=O)c1cc2c(=O)n3cccc(C)c3nc2n(Cc2ccco2)c1=NC(=O)c1ccccc1 | -7.2* | i | i | i | i
SMILES | RGS4 pot | RGS4 inh | MrgX1 antagonist | MrgX1 agonist | MrgX1 allo act
CCOc1cc(/C=N/NC(=O)c2nn(C)cc2Br)ccc1OCc1ccccc1 | i | i | -6.81* | i | i
CC(=O)c1sc(NC(=O)Cc2c(F)cccc2Cl)nc1C | i | i | i | i | i
COc1ccc(C2(O)CC3CCC(C2)N3c2cc(C)nc(-c3ccccc3)n2)cc1 (stereo unspecified) | i | i | i | i | i
CN(C)c1ccc(/C=C/C=N/Nc2nc(N3CCOCC3)nc(N3CCOCC3)n2)cc1 | i | i | i | i | i
CCCOC(=O)c1c(NC(=O)/C=C/c2cnn(C)c2C)sc(C(=O)OCC)c1C | i | i | -4.57* | i | i
Cc1cccn2c(CNCCc3ccco3)c(C(=O)N3CCOCC3)nc12 | i | i | x | x | x
O=C1N/C(=C\c2ccc(N3CCOCC3)c(F)c2)C(=O)N1Cc1ccccc1 | i | i | -8.62* | i | i
C[N+]1(CC(=O)OCCCc2ccccc2)CCCCC1 | i | i | i | i | i
Cc1nnc(N2C(=O)C(O)=C(C(=O)c3ccco3)C2c2ccc(C(C)(C)C)cc2)s1 (stereo unspecified) | i | i | i | 26.8* | i
CCCCN(CCCC)S(=O)(=O)c1ccc2[nH]c(=O)[nH]c2c1 | i | i | i | i | i
Cc1ccccc1S(=O)(=O)Cc1ccc(C(=O)NC2CCCCC2)o1 | i | i | i | i | i
O=C(N/N=C/c1sc2ccccc2c1O)c1cccc2ccccc12 | i | i | -4.83* | i | i
CC1=C/C(=N\OS(=O)(=O)c2ccccc2)C(C)=CC1=O | x | x | i | i | 14.7*
O=C(COC(=O)Cc1cccs1)Nc1ccc(OC(F)(F)F)cc1 | i | i | i | i | i
